We go through eight molecules from ChEMBL document CHEMBL4813940, “Design, synthesis and biological evaluation of novel benzoxaborole derivatives as potent PDE4 inhibitors for topical treatment of atopic dermatitis” (Eur J Med Chem, 2021).

Data set [1] deals with T1, 3',5'-cyclic-AMP phosphodiesterase 4B (Homo sapiens, UniProt Q07343). Nature of the data set: Inhibition of PDE4B (unknown origin) assessed as hydrolysis of [3H]-cAMP into [3H]-AMP incubated for 30 mins by scintillation of proximity assay.
The subject of data set [2] is Mus musculus. Nature of the data set: Antiinflammatory activity against PMA-induced ICR mouse ear oedema model assessed as reduction in ear swelling at 1 mg/ear topically administered and measured after 4 hrs. Type of data set: functional. The method, boiled down: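 Male ICR mice, 8 weeks old. The sample was applied topically to the right ear at 1.0 mg/ear in ethanol before PMA. After 4 h the mice were killed by cervical dislocation and both ears were measured with a micrometer. Oedema was the thickness difference between the ears; inhibition was the percent reduction versus the model group.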

Data set [3] deals with T1, 3',5'-cyclic-AMP phosphodiesterase 4B. Nature of the data set: Inhibition of PDE4B (unknown origin) assessed as hydrolysis of [3H]-cGMP into [3H]-GMP incubated for 30 mins by scintillation of proximity assay. Particulars: in the assay text read “[3H]-cAMP into [3H]-AMP” for “[3H]-cGMP into [3H]-GMP”. The method, boiled down: (§1)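 Scintillation proximity assay of [3H]-cAMP or [3H]-cGMP hydrolysis to [3H]-AMP or [3H]-GMP. Enzyme was diluted to 1–2 nM in 50 mM Tris pH 7.5, 8.3 mM MgCl2 and 1.7 mM EGTA. Reaction was started by adding enzyme, test solution and radiolabelled substrate, then incubated at 30 °C for 30 min and stopped with SPA beads. Run in duplicate.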

In data set [4] the target is cGMP-inhibited 3',5'-cyclic phosphodiesterase 3B (Homo sapiens, UniProt Q13370). Nature of the data set: Inhibition of PDE3B (unknown origin). The method, boiled down: as §1
Data set [5] is filed under the species Homo sapiens. Nature of the data set: Selectivity index, ratio of IC50 for PDE5A (unknown origin) to IC50 for PDE4B (unknown origin).
Data set [6] addresses cGMP-dependent 3',5'-cyclic phosphodiesterase (Homo sapiens, UniProt O00408). Nature of the data set: Inhibition of PDE2A (unknown origin). A digest of the protocol: as §1
In data set [7] the target is High affinity 3',5'-cyclic-AMP phosphodiesterase 7A (Homo sapiens, UniProt Q13946). Nature of the data set: Inhibition of PDE7A (unknown origin). The method, boiled down:
as §1

The target in data set [8] is Dual specificity calcium/calmodulin-dependent 3',5'-cyclic nucleotide phosphodiesterase 1B (Homo sapiens, UniProt Q01064). Nature of the data set: Inhibition of PDE1B (unknown origin). A digest of the protocol: as §1
The target in data set [9] is T1, 3',5'-cyclic-AMP phosphodiesterase 4B. Nature of the data set: Inhibition of PDE4B (unknown origin). A digest of the protocol:
as §1

The species entered for data set [10] is Homo sapiens. Nature of the data set: Selectivity index, ratio of IC50 for PDE3A (unknown origin) to IC50 for PDE4B (unknown origin).
For data set [11], the target named is cGMP-inhibited 3',5'-cyclic phosphodiesterase 3A (Homo sapiens, UniProt Q14432). Nature of the data set: Inhibition of PDE3A (unknown origin). The method, boiled down:
as §1

Data set [12] is filed under the species Homo sapiens. Nature of the data set: Selectivity index, ratio of IC50 for PDE3B (unknown origin) to IC50 for PDE4B (unknown origin).
Data set [13] can be described thus: Phototoxicity in albino guinea pig assessed as infiltration of inflammatory cells at 10 mg/kg topical treatment irradiated with 4.2 mw/cm2 UVA for 40 mins and measured after 24 hrs day of light irradiation by H and E staining based microscopic analysis. Type of data set: organism-based, Cavia porcellus. Particulars: in vivo, topical_or_ocular, in the assay text read “72 hrs” for “24 hrs”. A digest of the protocol: (§2)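 Albino guinea pigs (250–300 g) were randomized into 5 groups. Four 2 cm × 2 cm depilated areas beside the spine were prepared 24 h before dosing, and 0.2 mL of test substance was applied. Animals were restrained and exposed to UVA for 40 min. Erythema, eschar and oedema were scored visually at 1, 24, 48 and 72 h. Skin taken at 72 h was formalin-fixed, H&E-stained and read by a pathologist.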

The target of data set [14] is Dual specificity calcium/calmodulin-dependent 3',5'-cyclic nucleotide phosphodiesterase 1C (Homo sapiens, UniProt Q14123). Nature of the data set: Inhibition of PDE1C (unknown origin). The method, boiled down:
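For PDE1A, PDE1B and PDE1C, the reaction buffer was also supplemented with 0.2 mM CaCl2 and […]. Otherwise the same SPA run as the other PDEs: [3H]-nucleotide hydrolysis at 30 °C for 30 min, in duplicate.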

The species named for data set [15] is Homo sapiens. Nature of the data set: Selectivity index, ratio of IC50 for PDE10A (unknown origin) to IC50 for PDE4B (unknown origin).
The target of data set [16] is cGMP-specific 3',5'-cyclic phosphodiesterase (Homo sapiens, UniProt O76074). Nature of the data set: Inhibition of PDE5A (unknown origin). The method, boiled down:
as §1

Data set [17] can be described thus: Phototoxicity in albino guinea pig assessed as necrosis at 10 mg/kg topical treatment irradiated with 4.2 mw/cm2 UVA for 40 mins and measured after 24 hrs day of light irradiation by H and E staining based microscopic analysis. Type of data set: organism-based, Cavia porcellus. The following applies: in vivo, topical_or_ocular, in the assay text read “72 hrs” for “24 hrs”. The method, boiled down: as §2

The target of data set [18] is cAMP and cAMP-inhibited cGMP 3',5'-cyclic phosphodiesterase 10A (Homo sapiens, UniProt Q9Y233). Nature of the data set: Inhibition of PDE10A (unknown origin). The method, boiled down: as §1
For data set [19], the species on record is Homo sapiens. Nature of the data set: Selectivity index, ratio of IC50 for PDE2A (unknown origin) to IC50 for PDE4B (unknown origin).
Data set [20] relates to Mus musculus. Nature of the data set: Antiinflammatory activity against calcipotriol-induced atopic dermatitis mouse model assessed as swelling inhibition by measuring thickness of left ear at 30 mg/kg for 14 days (RVB = 0.26 +/- 0.01 mm). Type of data set: functional. The following applies: time 14 day. A digest of the protocol: (§3)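 Ointment was applied to the dorsal side of the left ear twice daily (30 mg/kg) for 14 days; the normal group received ethanol. On day 17 the mice were anaesthetized with 10% chloral hydrate and ear thickness was measured with a micrometer. Percent inhibition of the inflammatory reaction was calculated against untreated animals.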

The species entered for data set [21] is Homo sapiens. Nature of the data set: Selectivity index, ratio of IC50 for PDE1C (unknown origin) to IC50 for PDE4B (unknown origin).
The species entered for data set [22] is Homo sapiens. Nature of the data set: Selectivity index, ratio of IC50 for PDE1B (unknown origin) to IC50 for PDE4B (unknown origin).
The target of data set [23] is Dual specificity calcium/calmodulin-dependent 3',5'-cyclic nucleotide phosphodiesterase 1A (Homo sapiens, UniProt P54750). Nature of the data set: Inhibition of PDE1A (unknown origin). The method, boiled down: as §1
For data set [24], the species on record is Homo sapiens. Nature of the data set: Selectivity index, ratio of IC50 for PDE7A (unknown origin) to IC50 for PDE4B (unknown origin).
For data set [25], the system named is Mus musculus. Nature of the data set: Antiinflammatory activity against calcipotriol-induced atopic dermatitis mouse model assessed as swelling inhibition at 30 mg/kg for 14 days. The data set is classed as functional. Set-up: scale not given: the % may be the effect or the level left. Particulars: time 14 day. The method, boiled down: as §3
For data set [26], the species on record is Homo sapiens. Nature of the data set: Selectivity index, ratio of IC50 for PDE1A (unknown origin) to IC50 for PDE4B (unknown origin).
Data set [27] has as its system Mus musculus. Nature of the data set: Antiinflammatory activity against calcipotriol-induced atopic dermatitis mouse model assessed as swelling inhibition by measuring thickness of right ear at 30 mg/kg for 14 days (RVB = 0.55 +/- 0.06 mm). The data set is classed as functional. The following applies: time 14 day. The method, boiled down:
as §3

Broadly, the IC50 is the concentration at which inhibition is half-maximal.

T1 sequence (Q07343 whole entry): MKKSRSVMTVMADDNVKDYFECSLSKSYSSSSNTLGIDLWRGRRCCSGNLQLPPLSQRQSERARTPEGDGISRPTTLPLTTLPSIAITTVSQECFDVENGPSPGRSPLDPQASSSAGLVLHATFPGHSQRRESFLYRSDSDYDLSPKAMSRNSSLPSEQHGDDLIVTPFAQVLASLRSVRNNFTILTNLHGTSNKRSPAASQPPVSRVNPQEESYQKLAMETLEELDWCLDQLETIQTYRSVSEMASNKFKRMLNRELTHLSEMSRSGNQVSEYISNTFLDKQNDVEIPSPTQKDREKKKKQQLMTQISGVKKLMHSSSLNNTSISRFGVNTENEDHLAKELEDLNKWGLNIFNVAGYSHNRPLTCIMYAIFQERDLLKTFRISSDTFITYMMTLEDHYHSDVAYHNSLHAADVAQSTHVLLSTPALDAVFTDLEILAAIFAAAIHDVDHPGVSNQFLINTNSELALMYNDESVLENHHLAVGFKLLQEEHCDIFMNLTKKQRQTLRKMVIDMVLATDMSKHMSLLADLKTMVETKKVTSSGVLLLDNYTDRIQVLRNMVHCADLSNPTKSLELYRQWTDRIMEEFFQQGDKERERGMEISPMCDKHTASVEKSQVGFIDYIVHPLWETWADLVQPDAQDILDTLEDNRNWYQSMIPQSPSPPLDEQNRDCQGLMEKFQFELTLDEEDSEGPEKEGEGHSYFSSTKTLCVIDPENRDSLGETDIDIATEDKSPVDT
Sequence of cAMP and cAMP-inhibited cGMP 3',5'-cyclic phosphodiesterase 10A (Q9Y233 whole entry): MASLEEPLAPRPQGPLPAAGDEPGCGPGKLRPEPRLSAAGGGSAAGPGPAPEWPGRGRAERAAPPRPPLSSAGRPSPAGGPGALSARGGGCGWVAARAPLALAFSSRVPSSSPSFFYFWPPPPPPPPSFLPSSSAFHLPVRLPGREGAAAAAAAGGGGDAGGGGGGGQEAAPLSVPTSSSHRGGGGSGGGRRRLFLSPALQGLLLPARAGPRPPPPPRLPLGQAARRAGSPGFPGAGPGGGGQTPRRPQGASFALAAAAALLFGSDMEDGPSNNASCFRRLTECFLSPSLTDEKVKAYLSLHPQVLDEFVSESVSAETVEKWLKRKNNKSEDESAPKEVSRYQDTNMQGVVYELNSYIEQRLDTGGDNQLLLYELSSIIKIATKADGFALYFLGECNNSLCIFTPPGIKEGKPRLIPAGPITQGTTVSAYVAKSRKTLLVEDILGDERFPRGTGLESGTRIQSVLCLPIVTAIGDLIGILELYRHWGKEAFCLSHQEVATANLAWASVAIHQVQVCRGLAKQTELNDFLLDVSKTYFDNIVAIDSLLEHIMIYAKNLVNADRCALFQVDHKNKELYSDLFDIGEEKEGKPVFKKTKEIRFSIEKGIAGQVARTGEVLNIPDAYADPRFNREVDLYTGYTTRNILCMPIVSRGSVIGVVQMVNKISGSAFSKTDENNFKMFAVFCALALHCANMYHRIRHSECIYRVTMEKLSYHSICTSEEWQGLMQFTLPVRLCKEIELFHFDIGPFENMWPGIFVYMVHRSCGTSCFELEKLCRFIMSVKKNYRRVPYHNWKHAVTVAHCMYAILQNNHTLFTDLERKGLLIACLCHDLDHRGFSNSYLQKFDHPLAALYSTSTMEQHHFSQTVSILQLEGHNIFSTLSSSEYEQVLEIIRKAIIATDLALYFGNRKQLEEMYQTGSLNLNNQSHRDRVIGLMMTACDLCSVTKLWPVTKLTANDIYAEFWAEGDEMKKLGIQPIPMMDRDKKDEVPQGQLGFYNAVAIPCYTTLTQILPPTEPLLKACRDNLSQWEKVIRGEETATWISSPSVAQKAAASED
Sequence of Dual specificity calcium/calmodulin-dependent 3',5'-cyclic nucleotide phosphodiesterase 1B (Q01064 whole entry): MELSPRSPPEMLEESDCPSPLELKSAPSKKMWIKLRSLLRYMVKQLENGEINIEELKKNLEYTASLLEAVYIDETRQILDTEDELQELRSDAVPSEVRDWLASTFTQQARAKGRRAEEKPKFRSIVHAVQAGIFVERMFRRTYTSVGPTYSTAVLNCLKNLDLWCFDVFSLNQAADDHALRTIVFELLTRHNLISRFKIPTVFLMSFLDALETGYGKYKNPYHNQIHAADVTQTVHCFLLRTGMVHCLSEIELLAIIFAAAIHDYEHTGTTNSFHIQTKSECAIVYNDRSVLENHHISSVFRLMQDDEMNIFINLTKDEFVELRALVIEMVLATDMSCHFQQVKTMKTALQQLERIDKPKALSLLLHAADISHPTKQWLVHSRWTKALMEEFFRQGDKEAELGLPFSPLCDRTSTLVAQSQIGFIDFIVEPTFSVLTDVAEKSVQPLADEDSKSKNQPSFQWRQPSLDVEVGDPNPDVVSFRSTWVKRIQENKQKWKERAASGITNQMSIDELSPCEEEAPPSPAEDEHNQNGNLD
Sequence of High affinity 3',5'-cyclic-AMP phosphodiesterase 7A (Q13946 whole entry): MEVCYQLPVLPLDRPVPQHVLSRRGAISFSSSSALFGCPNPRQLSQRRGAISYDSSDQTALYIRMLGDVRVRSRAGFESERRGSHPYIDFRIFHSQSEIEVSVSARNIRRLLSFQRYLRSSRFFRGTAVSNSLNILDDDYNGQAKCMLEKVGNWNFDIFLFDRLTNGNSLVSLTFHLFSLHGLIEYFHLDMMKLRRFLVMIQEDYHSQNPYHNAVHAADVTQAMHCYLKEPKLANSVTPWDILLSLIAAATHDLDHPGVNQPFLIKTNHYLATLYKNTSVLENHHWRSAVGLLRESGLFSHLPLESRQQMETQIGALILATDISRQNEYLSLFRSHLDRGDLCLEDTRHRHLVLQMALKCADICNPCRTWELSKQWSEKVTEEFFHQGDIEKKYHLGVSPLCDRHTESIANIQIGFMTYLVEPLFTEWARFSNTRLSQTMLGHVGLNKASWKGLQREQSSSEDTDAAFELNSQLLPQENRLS
Sequence of cGMP-inhibited 3',5'-cyclic phosphodiesterase 3B (Q13370 whole entry): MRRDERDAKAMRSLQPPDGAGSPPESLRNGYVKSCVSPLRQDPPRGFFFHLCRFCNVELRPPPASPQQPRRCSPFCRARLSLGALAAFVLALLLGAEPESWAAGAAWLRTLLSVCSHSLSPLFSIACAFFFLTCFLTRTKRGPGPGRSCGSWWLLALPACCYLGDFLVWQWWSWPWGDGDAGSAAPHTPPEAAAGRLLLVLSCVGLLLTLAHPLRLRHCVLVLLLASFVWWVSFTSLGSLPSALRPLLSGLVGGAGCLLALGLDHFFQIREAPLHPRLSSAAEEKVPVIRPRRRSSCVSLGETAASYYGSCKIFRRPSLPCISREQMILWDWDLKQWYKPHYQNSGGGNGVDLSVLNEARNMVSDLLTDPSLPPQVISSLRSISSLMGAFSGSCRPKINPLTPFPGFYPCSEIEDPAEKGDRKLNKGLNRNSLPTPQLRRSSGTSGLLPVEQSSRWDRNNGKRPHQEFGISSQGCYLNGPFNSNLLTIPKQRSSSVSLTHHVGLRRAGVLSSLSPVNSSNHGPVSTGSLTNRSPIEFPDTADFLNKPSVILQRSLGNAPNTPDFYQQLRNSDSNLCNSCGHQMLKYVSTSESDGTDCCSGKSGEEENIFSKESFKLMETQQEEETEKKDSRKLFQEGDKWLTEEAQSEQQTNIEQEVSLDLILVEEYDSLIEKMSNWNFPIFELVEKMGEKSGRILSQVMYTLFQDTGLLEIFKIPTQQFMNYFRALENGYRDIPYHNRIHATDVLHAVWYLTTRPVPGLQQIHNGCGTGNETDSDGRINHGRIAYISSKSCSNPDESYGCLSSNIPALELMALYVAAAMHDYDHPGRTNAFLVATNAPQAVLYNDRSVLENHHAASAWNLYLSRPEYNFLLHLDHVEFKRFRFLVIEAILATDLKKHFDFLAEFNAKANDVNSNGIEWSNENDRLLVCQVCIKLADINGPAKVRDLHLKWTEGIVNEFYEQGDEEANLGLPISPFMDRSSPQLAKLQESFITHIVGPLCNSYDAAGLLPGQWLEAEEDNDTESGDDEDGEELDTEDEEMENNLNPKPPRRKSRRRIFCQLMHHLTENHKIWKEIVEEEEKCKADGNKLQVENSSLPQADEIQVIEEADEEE
Sequence of cGMP-inhibited 3',5'-cyclic phosphodiesterase 3A (Q14432 whole entry): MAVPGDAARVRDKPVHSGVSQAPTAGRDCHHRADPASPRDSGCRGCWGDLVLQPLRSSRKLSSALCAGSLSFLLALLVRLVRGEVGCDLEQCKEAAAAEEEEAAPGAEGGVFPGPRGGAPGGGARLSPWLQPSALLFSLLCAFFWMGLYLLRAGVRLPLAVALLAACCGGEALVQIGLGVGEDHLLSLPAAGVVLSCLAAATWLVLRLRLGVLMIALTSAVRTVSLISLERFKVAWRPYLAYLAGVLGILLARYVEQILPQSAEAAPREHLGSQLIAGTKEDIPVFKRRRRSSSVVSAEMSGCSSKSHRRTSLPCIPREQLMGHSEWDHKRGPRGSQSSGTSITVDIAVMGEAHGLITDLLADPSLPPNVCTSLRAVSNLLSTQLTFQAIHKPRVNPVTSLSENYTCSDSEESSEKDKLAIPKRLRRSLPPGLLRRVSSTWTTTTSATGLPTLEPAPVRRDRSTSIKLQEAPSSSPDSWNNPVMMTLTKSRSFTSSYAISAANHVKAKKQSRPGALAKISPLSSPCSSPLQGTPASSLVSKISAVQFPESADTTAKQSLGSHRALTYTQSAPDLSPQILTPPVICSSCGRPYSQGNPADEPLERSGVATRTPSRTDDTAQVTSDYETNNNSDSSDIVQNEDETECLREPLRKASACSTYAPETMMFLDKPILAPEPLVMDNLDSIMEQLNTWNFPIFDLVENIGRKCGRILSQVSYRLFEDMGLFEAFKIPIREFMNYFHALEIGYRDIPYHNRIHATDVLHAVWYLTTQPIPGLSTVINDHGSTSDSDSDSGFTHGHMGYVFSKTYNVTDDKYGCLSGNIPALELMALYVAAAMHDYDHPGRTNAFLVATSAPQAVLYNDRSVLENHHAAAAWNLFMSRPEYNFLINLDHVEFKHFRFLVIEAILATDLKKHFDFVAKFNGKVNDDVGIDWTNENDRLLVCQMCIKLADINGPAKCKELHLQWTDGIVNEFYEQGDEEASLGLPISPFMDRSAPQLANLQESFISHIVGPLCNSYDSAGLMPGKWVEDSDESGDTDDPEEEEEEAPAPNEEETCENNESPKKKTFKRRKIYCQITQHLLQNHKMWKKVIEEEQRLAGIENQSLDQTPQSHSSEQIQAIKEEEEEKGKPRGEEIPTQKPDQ

For the molecule `CC(=O)c1ccc2nc(Oc3ccc4c(c3)COB4O)ccc2c1`, in data set [1], the half-maximal inhibitory concentration (IC50) worked out at 3.57 nM. Further, in the data set on Mus musculus [2], the “inhibition (INH)” value turned out to be 34.09%.

For the molecule `OB1OCc2cc(Oc3ccc4c(C(F)(F)F)cccc4n3)ccc21`, the half-inhibitory concentration (IC50) in data set [3] came to 6.42 nM. For the same molecule, in the data set on Mus musculus [2], the “inhibition (INH)” value was found to be 58.05%.

As to `CC(=O)c1cccc2nc(Oc3ccc4c(c3)COB4O)ccc12`, the IC50 in data set [1] was determined as 3.05 nM. Moreover, the “inhibition (INH)” value in the data set on Mus musculus [2] is reported as 39.56%.

As for `COC(=O)c1cccc2cc(Oc3ccc4c(c3)COB4O)ccc12`, the IC50 in data set [3] was 21.9 nM.

As to `CC1(C)CC(=O)c2ccc(Oc3ccc4c(c3)COB4O)cc2O1`, the concentration for half-maximal inhibition (IC50) in [3] came out at 65.5 nM.

In the case of `N#Cc1ccc(Oc2ccc3c(c2)COB3O)cc1` [CRISABOROLE], the IC50 in [4] amounted to 58800 nM; in data set [3], 57.2 nM; in [6] it was 3630 nM; in data set [7] it was 2030 nM; in [8] it was 17900 nM; in [9], 70 nM. Moreover, the IC50 in [11] is 64000 nM; in [14] it was 71000 nM; in [16], 56100 nM; in data set [18], 97600 nM; in data set [23] it was 5600 nM. The Ratio IC50 amounted to 850 in the data set filed under Homo sapiens [5]; 970 in the data set listed under Homo sapiens [10]; 891 in the data set listed under Homo sapiens [12]; 1480 in the data set listed under Homo sapiens [15]; 55 in the data set filed under Homo sapiens [19]; 1080 in the data set filed under Homo sapiens [21]. Further, the Ratio IC50 in the data set listed under Homo sapiens [22] turned out to be 271; in the data set listed under Homo sapiens [24] it was 31; in the data set filed under Homo sapiens [26], 85. Further, the Activity entry in data set [13] is reported as “Non-Toxic”; in [17], “Non-Toxic”; in the data set on Mus musculus [20], 0.29 mm; in the data set with Mus musculus [25] it was 32.5%; in the data set on Mus musculus [27] it was 0.37 mm. For the same molecule, the “inhibition (INH)” value with Mus musculus [2] was 43.55%.

Regarding `COC(=O)c1cnn2ccc(Oc3ccc4c(c3)COB4O)nc12`, the half-maximal inhibitory concentration (IC50) in data set [3] came to 46.2 nM.

For the molecule `N#Cc1ccc2cc(Oc3ccc4c(c3)COB4O)ccc2c1`, the 50% inhibitory concentration (IC50) in data set [3] came to 25.5 nM.
